In ChEMBL document CHEMBL1275547, “KHM-1, a novel plasmid-mediated metallo-beta-lactamase from a Citrobacter freundii clinical isolate” (2008):
≈ marks a conversion by molar mass, not a printed value. Calls of active or inactive are those of the source. The calls are words filed in the database; no cut-off is given here.

Tests used:
[1] = tested on: Escherichia coli; assay: Antibacterial activity against Escherichia coli K-12 W1895 by microdilution method; format: functional
In short: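 Microdilution β-lactam MICs in E. coli K-12 W1895, the conjugation recipient. Transconjugants carrying the natural blaKHM-1 plasmid were selected on Penassay agar with rifampin (200 μg/ml) and moxalactam (16 μg/ml).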

[2] = tested on: Escherichia coli; assay: Antibacterial activity against Escherichia coli JM109 harboring recombinant pKHM-1 by microdilution method; format: functional
[3] = tested on: Escherichia coli; assay: Antibacterial activity against Escherichia coli JM109 by microdilution method; format: functional
In short: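 Microdilution β-lactam susceptibility in E. coli JM109, the host strain for recombinant plasmids such as the pHSG396-based blaKHM-1 clone.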

[4] = tested on: Escherichia coli; assay: Antibacterial activity against Escherichia coli K-12 W1895 transconjugant harboring pCF243 by microdilution method; format: functional
[5] = tested on: Escherichia coli; assay: Ratio of Kcat to Km for Escherichia coli JM109 harboring recombinant pKHM-1 Beta-lactamase KHM-1 assessed as compound hydrolysis by UV-visible spectrophotometry
In short: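 KHM-1 was purified from E. coli JM109(pKHM-1) on HiTrap Q and Superdex 200 columns, with fractions tracked by 100 μM nitrocefin hydrolysis. Protein was measured by BCA. Hydrolysis was followed spectrophotometrically in 50 mM phosphate pH 7.0 at 25°C under initial-rate conditions. Km and kcat came from Lineweaver-Burk plots as means of three independent experiments, and kcat/Km was calculated from them.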

[6] = tested on: Escherichia coli; settings: JM109
[7] = tested on: Citrobacter freundii; assay: Antibacterial activity against Citrobacter freundii KHM243 clinical isolate by microdilution method; format: functional
[8] = tested on: Escherichia coli; assay: Antibacterial activity against Escherichia coli K-12 W1895 by microdilution method in presence of Sulbactam; format: functional
In short: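 β-Lactam susceptibility was measured by microdilution. Ampicillin was tested combined with sulbactam at a fixed 2:1 ampicillin:sulbactam ratio. The E. coli K-12 W1895 strain served as the recipient strain in the conjugation experiments.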

[9] = tested on: Escherichia coli; assay: Antibacterial activity against Escherichia coli K-12 W1895 transconjugant harboring pCF243 by microdilution method in presence of Sulbactam; format: functional
In short: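 Broth microdilution MIC of ampicillin-sulbactam, combined at a 2:1 ampicillin:sulbactam ratio. The host is an E. coli K-12 W1895 transconjugant carrying the natural blaKHM-1 plasmid pCF243 from C. freundii KHM243, selected on Penassay broth agar with rifampin (200 μg/ml) and moxalactam.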

[10] = tested on: Citrobacter freundii; assay: Antibacterial activity against Citrobacter freundii KHM243 clinical isolate by microdilution method in presence of Sulbactam; format: functional
In short: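 Broth microdilution susceptibility of C. freundii KHM243, a urinary isolate from a catheter-associated UTI patient (1997). Ampicillin was tested with sulbactam at a fixed ampicillin:sulbactam ratio of 2:1.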

[11] = tested on: Escherichia coli; assay: Antibacterial activity against Escherichia coli JM109 harboring recombinant pKHM-1 by microdilution method in presence of Sulbactam; format: functional
In short: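 Broth microdilution MIC of ampicillin-sulbactam, combined at a 2:1 ampicillin:sulbactam ratio. The host is E. coli JM109 carrying pKHM-1, a recombinant pHSG396 clone of an EcoRI fragment of pCF243 bearing blaKHM-1, selected on agar with moxalactam (1 μg/ml).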

[12] = tested on: Escherichia coli; assay: Antibacterial activity against Escherichia coli JM109 by microdilution method in presence of Sulbactam; format: functional
In short: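 Microdilution β-lactam susceptibility in E. coli JM109, the host for recombinant plasmids including the pHSG396 construct carrying blaKHM-1. Sulbactam was paired with ampicillin at a fixed 2:1 ampicillin-to-sulbactam ratio.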

[13] = tested on: Escherichia coli; settings: JM109; remark: listed apart in the source
[14] = tested on: Escherichia coli; assay: Antibacterial activity against Escherichia coli K-12 W1895 transconjugant harboring pCF243 by microdilution method in presence of clavulanic acid; format: functional
In short: (§1)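 Broth microdilution MICs of β-lactams. Clavulanic acid was tested combined with ticarcillin at a fixed 15:1 ticarcillin:clavulanic acid ratio.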

[15] = tested on: Citrobacter freundii; assay: Antibacterial activity against Citrobacter freundii KHM243 clinical isolate by microdilution method in presence of clavulanic acid; format: functional
In short: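 Broth microdilution MICs of β-lactams against the C. freundii KHM243 urinary isolate. Clavulanic acid was combined with ticarcillin at a fixed 15:1 ticarcillin-to-clavulanate ratio.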

[16] = tested on: Escherichia coli; assay: Antibacterial activity against Escherichia coli JM109 by microdilution method in presence of clavulanic acid; format: functional
In short: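 Broth microdilution susceptibility of E. coli JM109, the host strain for pHSG396-based recombinant plasmids. Ticarcillin was tested with clavulanic acid at a fixed ticarcillin:clavulanic acid ratio of 15:1.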

[17] = tested on: Escherichia coli; assay: Antibacterial activity against Escherichia coli K-12 W1895 by microdilution method in presence of clavulanic acid; format: functional; in short: as §1
[18] = tested on: Escherichia coli; assay: Antibacterial activity against Escherichia coli JM109 harboring recombinant pKHM-1 by microdilution method in presence of clavulanic acid; format: functional; in short: as §1

Row | Structure (SMILES) | MIC [1] [µg/mL] | MIC [2] [µg/mL] | MIC [3] [µg/mL] | MIC [4] [µg/mL] | kcat/Km [5] | Km [6] [µM] | kcat [6] [s⁻¹] | MIC [7] [µg/mL] | also measured
1 | CO/N=C(\C(=O)N[C@@H]1C(=O)N2C(C(=O)[O-])=C(C[N+]3(C)CCCC3)CS[C@H]12)c1csc(N)n1 | 0.002 (≈ 0.00416 µM) | 64 | 0.004 (≈ 0.00832 µM) | > 512 |  |  |  |  | 
2 | CC1(C)S[C@@H]2[C@H](NC(=O)Cc3ccccc3)C(=O)N2[C@H]1C(=O)O |  |  |  |  | 1.7 ×10⁴ /M/s | 1340 | 23 |  | 
3 | CC1(C)S[C@@H]2[C@H](NC(=O)[C@H](N)c3ccccc3)C(=O)N2[C@H]1C(=O)O [AMPICILLIN] | 8 (≈ 22.9 µM) | 16 | 1 (≈ 2.86 µM) | 64 (≈ 183 µM) | 1.9 ×10⁴ /M/s | 978 | 19 | 256 (≈ 733 µM) | MIC [8]: 1 µg/mL; MIC [9]: 64 µg/mL; MIC [10]: 64 µg/mL; MIC [11]: 16 µg/mL; MIC [12]: 0.5 µg/mL
4 | C[C@H]1[C@H](NC(=O)/C(=N\OC(C)(C)C(=O)O)c2csc(N)n2)C(=O)N1S(=O)(=O)O [AZTREONAM] | 0.031 (≈ 0.0712 µM) | 0.063 |  | 0.063 (≈ 0.145 µM) |  |  |  |  | Km [13]: inactive; kcat [13]: inactive
5 | NC(=O)OC[C@@H]1[C@H](NC(=O)/C(=N\OCC(=O)O)c2csc(N)n2)C(=O)N1S(=O)(=O)O [CARUMONAM] | 0.031 (≈ 0.0665 µM) | 0.063 | 0.031 (≈ 0.0665 µM) | 0.125 (≈ 0.268 µM) |  |  |  | 0.25 (≈ 0.536 µM) | 
6 | CCN1CCN(C(=O)N[C@@H](C(=O)N[C@]2(OC)C(=O)N3C(C(=O)O)=C(CSc4nnnn4C)CS[C@@H]32)[C@H](C)O)C(=O)C1=O [CEFBUPERAZONE] | 0.063 (≈ 0.1 µM) | 512 | 0.031 (≈ 0.0494 µM) | 256 (≈ 408 µM) |  |  |  | 128 (≈ 204 µM) | 
7 | CO[C@@]1(NC(=O)CSCC#N)C(=O)N2C(C(=O)O)=C(CSc3nnnn3C)CS[C@@H]21 [CEFMETAZOLE] | 0.5 (≈ 1.06 µM) | > 512 | 0.25 (≈ 0.53 µM) | 512 (≈ 1090 µM) |  |  |  | 512 (≈ 1090 µM) | 
8 | CO[C@@]1(NC(=O)CSC[C@@H](N)C(=O)O)C(=O)N2C(C(=O)O)=C(CSc3nnnn3C)CS[C@@H]21 [CEFMINOX] | 0.125 (≈ 0.241 µM) | 512 | 0.25 (≈ 0.481 µM) | > 512 |  |  |  | 512 (≈ 985 µM) | 
9 | CO/N=C(\C(=O)N[C@@H]1C(=O)N2C(C(=O)O)=C(COC(C)=O)CS[C@H]12)c1csc(N)n1 [CEFOTAXIME] | 0.008 (≈ 0.0176 µM) | 128 | 0.004 (≈ 0.00878 µM) | > 512 |  | 13 | 2180 | 64 (≈ 141 µM) | 
10 | CO[C@@]1(NC(=O)C2SC(=C(C(N)=O)C(=O)O)S2)C(=O)N2C(C(=O)O)=C(CSc3nnnn3C)CS[C@@H]21 (stereo partly specified) [CEFOTETAN] | 0.125 (≈ 0.217 µM) | > 512 | 0.031 (≈ 0.0539 µM) | 512 (≈ 889 µM) |  |  |  | 128 (≈ 222 µM) | 
11 | CO[C@@]1(NC(=O)Cc2cccs2)C(=O)N2C(C(=O)O)=C(COC(N)=O)CS[C@@H]21 [CEFOXITIN] | 8 (≈ 18.7 µM) | > 512 | 8 (≈ 18.7 µM) | > 512 | 1.4 ×10⁷ /M/s | 81 | 1180 | 512 (≈ 1200 µM) | 
12 | CO/N=C(\C(=O)N[C@@H]1C(=O)N2C(C(=O)[O-])=C(C[n+]3ccn4ncccc43)CS[C@H]12)c1nsc(N)n1 [CEFOZOPRAN] | 0.016 (≈ 0.031 µM) | 64 | 0.008 (≈ 0.0155 µM) | 256 (≈ 497 µM) |  |  |  | 16 (≈ 31 µM) | 
13 | CC(C)(O/N=C(\C(=O)N[C@@H]1C(=O)N2C(C(=O)[O-])=C(C[n+]3ccccc3)CS[C@H]12)c1csc(N)n1)C(=O)O [CEFTAZIDIME] | 0.125 (≈ 0.229 µM) | > 512 | 0.063 (≈ 0.115 µM) | > 512 | 1.5 ×10⁷ /M/s | 8 | 118 | > 512 | 
14 | CO/N=C(\C(=O)N[C@@H]1C(=O)N2C(C(=O)O)=C(COC(N)=O)CS[C@H]12)c1ccco1 [CEFUROXIME] | 2 (≈ 4.71 µM) | > 512 | 8 (≈ 18.9 µM) | > 512 |  |  |  | > 512 | 
15 | O=C(Cc1cccs1)N[C@@H]1C(=O)N2C(C(=O)[O-])=C(C[n+]3ccccc3)CS[C@H]12 [CEPHALORIDINE] | 2 (≈ 4.81 µM) | 64 | 1 (≈ 2.41 µM) | 128 (≈ 308 µM) | 1.6 ×10⁸ /M/s | 4.4 | 686 | 512 (≈ 1230 µM) | 
16 | CO[C@@]1(NC(=O)CSC(F)F)C(=O)N2C(C(=O)O)=C(CSc3nnnn3CCO)CO[C@@H]21 [FLOMOXEF] | 0.031 (≈ 0.0624 µM) | 128 | 0.031 (≈ 0.0624 µM) | 256 (≈ 516 µM) |  |  |  | 64 (≈ 129 µM) | 
17 | C[C@@H](O)[C@H]1C(=O)N2C(C(=O)O)=C(SCCNC=N)C[C@H]12 [IMIPENEM ANHYDROUS] | 0.063 (≈ 0.21 µM) |  |  | 4 (≈ 13.4 µM) | 5.6 ×10⁴ /M/s |  |  | 2 (≈ 6.68 µM) | 
18 | C[C@@H](O)[C@H]1C(=O)N2C(C(=O)O)=C(S[C@@H]3CN[C@H](C(=O)N(C)C)C3)[C@H](C)[C@H]12 [MEROPENEM] | 0.004 (≈ 0.0104 µM) | 4 | 0.004 (≈ 0.0104 µM) | 4 (≈ 10.4 µM) | 3.3 ×10⁴ /M/s | 12 | 0.4 | 4 (≈ 10.4 µM) | 
19 | CO[C@@]1(NC(=O)C(C(=O)O)c2ccc(O)cc2)C(=O)N2C(C(=O)O)=C(CSc3nnnn3C)CO[C@@H]21 (stereo partly specified) [MOXALACTAM] | 0.063 (≈ 0.121 µM) | > 512 | 0.031 (≈ 0.0596 µM) | > 512 | 3.9 ×10⁷ /M/s | 71 | 2790 | 256 (≈ 492 µM) | 
20 | CCN1CCN(C(=O)N[C@@H](C(=O)N[C@@H]2C(=O)N3[C@@H]2SC(C)(C)[C@@H]3C(=O)O)c2ccccc2)C(=O)C1=O [PIPERACILLIN] | 2 (≈ 3.86 µM) | 4 | 0.25 (≈ 0.483 µM) | 16 (≈ 30.9 µM) |  |  |  | 4 (≈ 7.73 µM) | 
21 | CC1(C)S[C@@H]2[C@H](NC(=O)[C@H](C(=O)O)c3ccsc3)C(=O)N2[C@H]1C(=O)O [TICARCILLIN] | 2 (≈ 5.2 µM) | 512 | 2 (≈ 5.2 µM) | > 512 |  |  |  | > 512 | MIC [14]: > 512 µg/mL; MIC [15]: 512 µg/mL; MIC [16]: 2 µg/mL; MIC [17]: 4 µg/mL; MIC [18]: 512 µg/mL
